Calls of active or inactive are those of the source. The rule behind the calls is not given here.
System: Rattus norvegicus
Experiment: Inhibition of ischemia/reperfusion-induced oxidative stress in ischemia/reperfusion-induced myocardial injury and high fat diet fed obese Wistar rat model assessed as increase in cardiac SOD activity at 20 mg/kg/day, ip administered for 4 weeks followed by excised heart exposed to global ischemia for 30 mins and reperfusion for 120 mins
Type: functional, organism-based
In short: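 Same rat diet, dosing and ischemia/reperfusion protocol. LV homogenized in 50 mM Tris-HCl pH 8.2 with 1 mM DTPA and centrifuged at 20,000 x g for 20 min. Supernatant mixed with 0.2 mM pyrogallol, autoxidation followed at 420 nm for 3 min. Activity given as % pyrogallol autoxidation relative to sham; 1 U inhibits the rate by 50%.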

## CCOC(=O)Cn1nc(Cc2ccccc2Cl)oc1=O
  inhibition: Active
